Experimental data reported in ChEMBL document CHEMBL1914398, “Synthesis and evaluation of novel N-fluoropyridyl derivatives of tropane as potential PET imaging agents for the dopamine transporter” (Bioorg Med Chem Lett, 2011).

What was measured:
[1] = target: Sodium-dependent dopamine transporter (Homo sapiens, UniProt Q01959); assay: Displacement of [125I]-IPT from DAT transfected in pig LLC-PK1 cells by radioligand competition binding assay; format: cell-based
[2] = target: Sodium-dependent serotonin transporter (Homo sapiens, UniProt P31645); assay: Displacement of [125I]-IDAM from SERT transfected in pig LLC-PK1 cells by radioligand competition binding assay; format: cell-based
Chain of Sodium-dependent serotonin transporter (P31645 whole entry): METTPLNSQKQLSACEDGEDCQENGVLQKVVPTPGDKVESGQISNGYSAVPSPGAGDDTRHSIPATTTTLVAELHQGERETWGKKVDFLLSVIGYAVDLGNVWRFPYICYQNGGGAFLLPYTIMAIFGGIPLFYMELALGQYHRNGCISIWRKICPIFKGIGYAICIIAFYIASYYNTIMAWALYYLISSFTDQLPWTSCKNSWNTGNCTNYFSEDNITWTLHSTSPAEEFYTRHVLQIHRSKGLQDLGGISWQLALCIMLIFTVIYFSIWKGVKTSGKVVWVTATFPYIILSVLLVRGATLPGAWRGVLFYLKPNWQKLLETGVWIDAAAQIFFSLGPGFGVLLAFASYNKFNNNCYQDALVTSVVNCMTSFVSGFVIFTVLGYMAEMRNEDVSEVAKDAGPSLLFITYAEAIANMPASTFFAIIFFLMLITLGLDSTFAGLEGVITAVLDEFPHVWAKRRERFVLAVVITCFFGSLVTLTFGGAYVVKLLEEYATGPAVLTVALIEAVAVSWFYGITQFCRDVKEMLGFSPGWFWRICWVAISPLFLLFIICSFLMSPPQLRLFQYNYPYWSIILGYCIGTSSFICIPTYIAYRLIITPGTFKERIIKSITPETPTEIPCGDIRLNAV

[3] = Selectivity ratio of Ki for NET to Ki for DAT
[4] = target: Sodium-dependent noradrenaline transporter (Homo sapiens, UniProt P23975); assay: Displacement of [125I]-INXT from NET transfected in pig LLC-PK1 cells by radioligand competition binding assay; format: cell-based
Chain of Sodium-dependent noradrenaline transporter (P23975 whole entry): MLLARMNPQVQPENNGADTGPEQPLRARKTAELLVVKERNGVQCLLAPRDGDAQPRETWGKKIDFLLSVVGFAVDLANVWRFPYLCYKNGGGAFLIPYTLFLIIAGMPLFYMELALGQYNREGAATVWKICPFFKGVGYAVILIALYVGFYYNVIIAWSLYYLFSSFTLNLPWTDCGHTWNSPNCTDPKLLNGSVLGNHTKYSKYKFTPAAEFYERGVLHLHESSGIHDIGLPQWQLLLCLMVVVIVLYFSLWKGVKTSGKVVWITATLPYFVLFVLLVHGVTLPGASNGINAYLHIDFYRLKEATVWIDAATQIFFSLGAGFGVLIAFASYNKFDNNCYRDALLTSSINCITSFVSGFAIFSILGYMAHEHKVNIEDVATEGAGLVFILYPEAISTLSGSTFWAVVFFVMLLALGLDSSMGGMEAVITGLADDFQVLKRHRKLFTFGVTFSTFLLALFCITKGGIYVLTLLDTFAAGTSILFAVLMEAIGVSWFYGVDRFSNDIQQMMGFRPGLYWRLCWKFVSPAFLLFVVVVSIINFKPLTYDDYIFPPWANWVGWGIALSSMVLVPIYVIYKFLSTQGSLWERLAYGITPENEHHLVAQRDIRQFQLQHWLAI

[5] = Selectivity ratio of Ki for SERT to Ki for DAT
Nucleic Acid [6] = assay: Ratio of drug uptake in cortex to cerebellum in Sprague-Dawley rat at 25 uCi, iv after 60 mins; format: ADME, organism-based; conditions: in vivo, 1 h
Method in brief: (§1)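 Region-to-cerebellum uptake ratios were calculated from %ID/g values (n = 5 rats per time point). These came from normal male Sprague-Dawley rats given 25 µCi of the 18F-tracer through the femoral vein and dissected at 2, 60, 120 or 180 min. Tissue was gamma-counted, and cerebellum served as the non-target background region.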

Striatum [7] = assay: Drug uptake in Sprague-Dawley rat striatum at 25 uCi, iv after 60 mins by gamma counter; format: ADME, organism-based; conditions: in vivo, 1 h
Method in brief: (§2)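 Normal male Sprague-Dawley rats were given 25 µCi of the 18F-tracer via the femoral vein. Rats (n = 5 per time point) were sacrificed at 2, 60, 120 or 180 min post-injection. Brain regions were dissected and weighed, and radioactivity was gamma-counted. Values are %ID/g, calculated against diluted aliquots of the injected dose, as mean ± S.D.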

Nucleic Acid [8] = assay: Ratio of drug uptake in striatum to cerebellum in Sprague-Dawley rat at 25 uCi, iv after 60 mins; format: ADME, organism-based; conditions: in vivo, 1 h; method in brief: as §1
[9] = Lipophilicity, log P of the compound; format: physicochemical; conditions: octanol/water
Cerebellum [10] = assay: Drug uptake in Sprague-Dawley rat cerebellum at 25 uCi, iv after 180 mins by gamma counter; format: ADME, organism-based; conditions: in vivo, 3 h; method in brief: as §2
Hypothalamus [11] = assay: Drug uptake in Sprague-Dawley rat hypothalamus at 25 uCi, iv after 120 mins by gamma counter; format: ADME, organism-based; conditions: in vivo, 2 h; method in brief: as §2
Nucleic Acid [12] = assay: Ratio of drug uptake in hippocampus to cerebellum in Sprague-Dawley rat at 25 uCi, iv after 180 mins; format: ADME, organism-based; conditions: in vivo, 3 h; method in brief: as §1
Cortex [13] = assay: Drug uptake in Sprague-Dawley rat cortex at 25 uCi, iv after 180 mins by gamma counter; format: ADME, organism-based; conditions: in vivo, 3 h; method in brief: as §2
Hippocampus [14] = assay: Drug uptake in Sprague-Dawley rat hippocampus at 25 uCi, iv after 2 mins by gamma counter; format: ADME, organism-based; conditions: in vivo; method in brief: as §2
Cortex [15] = assay: Drug uptake in Sprague-Dawley rat cortex at 25 uCi, iv after 2 mins by gamma counter; format: ADME, organism-based; conditions: in vivo; method in brief: as §2
Nucleic Acid [16] = assay: Ratio of drug uptake in cortex to cerebellum in Sprague-Dawley rat at 25 uCi, iv after 120 mins; format: ADME, organism-based; conditions: in vivo, 2 h; method in brief: as §1
Brain [17] = assay: Drug uptake in Sprague-Dawley rat brain at 25 uCi, iv after 2 mins by gamma counter; format: ADME, organism-based; conditions: in vivo; method in brief: as §2
Brain [18] = assay: Drug uptake in Sprague-Dawley rat brain at 25 uCi, iv after 60 mins by gamma counter; format: ADME, organism-based; conditions: in vivo, 1 h; method in brief: as §2
Nucleic Acid [19] = assay: Ratio of drug uptake in cortex to cerebellum in Sprague-Dawley rat at 25 uCi, iv after 2 mins; format: ADME, organism-based; conditions: in vivo; method in brief: as §1
Hippocampus [20] = assay: Drug uptake in Sprague-Dawley rat hippocampus at 25 uCi, iv after 60 mins by gamma counter; format: ADME, organism-based; conditions: in vivo, 1 h; method in brief: as §2
Nucleic Acid [21] = assay: Ratio of drug uptake in hypothalamus to cerebellum in Sprague-Dawley rat at 25 uCi, iv after 120 mins; format: ADME, organism-based; conditions: in vivo, 2 h; method in brief: as §1
Striatum [22] = assay: Drug uptake in Sprague-Dawley rat striatum at 2.5 mCi, iv after 60 mins post injection measured by autoradiographic technique; format: ADME, organism-based; conditions: in vivo, 1 h
Method in brief: (§3)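 For ex vivo autoradiography, normal Sprague-Dawley rats received 2.5 mCi of the 18F-tracer intravenously and were sacrificed at 60 min post-injection. Brains were removed immediately, frozen and sectioned. Dried sections were exposed to film overnight in an autoradiographic cassette to map regional radioactivity.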

Cortex [23] = assay: Drug uptake in Sprague-Dawley rat cortex at 25 uCi, iv after 60 mins by gamma counter; format: ADME, organism-based; conditions: in vivo, 1 h; method in brief: as §2
Hypothalamus [24] = assay: Drug uptake in Sprague-Dawley rat hypothalamus at 25 uCi, iv after 180 mins by gamma counter; format: ADME, organism-based; conditions: in vivo, 3 h; method in brief: as §2
Nucleic Acid [25] = assay: Ratio of drug uptake in hippocampus to cerebellum in Sprague-Dawley rat at 25 uCi, iv after 120 mins; format: ADME, organism-based; conditions: in vivo, 2 h; method in brief: as §1
Cortex [26] = assay: Drug uptake in Sprague-Dawley rat cortex at 2.5 mCi, iv after 60 mins post injection measured by autoradiographic technique; format: ADME, organism-based; conditions: in vivo, 1 h; method in brief: as §3
Nucleic Acid [27] = assay: Ratio of drug uptake in striatum to cerebellum in Sprague-Dawley rat at 25 uCi, iv after 180 mins; format: ADME, organism-based; conditions: in vivo, 3 h; method in brief: as §1
Cortex [28] = assay: Drug uptake in Sprague-Dawley rat cortex at 25 uCi, iv after 120 mins by gamma counter; format: ADME, organism-based; conditions: in vivo, 2 h; method in brief: as §2
Hippocampus [29] = assay: Drug uptake in Sprague-Dawley rat hippocampus at 25 uCi, iv after 180 mins by gamma counter; format: ADME, organism-based; conditions: in vivo, 3 h; method in brief: as §2
Nucleic Acid [30] = assay: Ratio of drug uptake in hippocampus to cerebellum in Sprague-Dawley rat at 25 uCi, iv after 2 mins; format: ADME, organism-based; conditions: in vivo; method in brief: as §1
Nucleic Acid [31] = assay: Ratio of drug uptake in hypothalamus to cerebellum in Sprague-Dawley rat at 25 uCi, iv after 60 mins; format: ADME, organism-based; conditions: in vivo, 1 h; method in brief: as §1
Striatum [32] = assay: Drug uptake in Sprague-Dawley rat striatum at 25 uCi, iv after 120 mins by gamma counter; format: ADME, organism-based; conditions: in vivo, 2 h; method in brief: as §2
[33] = Drug uptake in Sprague-Dawley rat putamen at 2.5 mCi, iv after 60 mins post injection measured by autoradiographic technique; format: ADME, organism-based; conditions: in vivo, 1 h; method in brief: as §3
Nucleic Acid [34] = assay: Ratio of drug uptake in striatum to cerebellum in Sprague-Dawley rat at 25 uCi, iv after 2 mins; format: ADME, organism-based; conditions: in vivo; method in brief: as §1
Nucleic Acid [35] = assay: Ratio of drug uptake in striatum to cerebellum in Sprague-Dawley rat at 25 uCi, iv after 120 mins; format: ADME, organism-based; conditions: in vivo, 2 h; method in brief: as §1
Striatum [36] = assay: Drug uptake in Sprague-Dawley rat striatum at 25 uCi, iv after 180 mins by gamma counter; format: ADME, organism-based; conditions: in vivo, 3 h; method in brief: as §2
Hypothalamus [37] = assay: Drug uptake in Sprague-Dawley rat hypothalamus at 25 uCi, iv after 2 mins by gamma counter; format: ADME, organism-based; conditions: in vivo; method in brief: as §2
Nucleic Acid [38] = assay: Ratio of drug uptake in hippocampus to cerebellum in Sprague-Dawley rat at 25 uCi, iv after 60 mins; format: ADME, organism-based; conditions: in vivo, 1 h; method in brief: as §1
Nucleic Acid [39] = assay: Ratio of drug uptake in cortex to cerebellum in Sprague-Dawley rat at 25 uCi, iv after 180 mins; format: ADME, organism-based; conditions: in vivo, 3 h; method in brief: as §1
Nucleic Acid [40] = assay: Ratio of drug uptake in hypothalamus to cerebellum in Sprague-Dawley rat at 25 uCi, iv after 2 mins; format: ADME, organism-based; conditions: in vivo; method in brief: as §1
Nucleic Acid [41] = assay: Ratio of drug uptake in hypothalamus to cerebellum in Sprague-Dawley rat at 25 uCi, iv after 180 mins; format: ADME, organism-based; conditions: in vivo, 3 h; method in brief: as §1
Cerebellum [42] = assay: Drug uptake in Sprague-Dawley rat cerebellum at 25 uCi, iv after 120 mins by gamma counter; format: ADME, organism-based; conditions: in vivo, 2 h; method in brief: as §2
Brain [43] = assay: Drug uptake in Sprague-Dawley rat brain at 25 uCi, iv after 180 mins by gamma counter; format: ADME, organism-based; conditions: in vivo, 3 h; method in brief: as §2
Striatum [44] = assay: Drug uptake in Sprague-Dawley rat striatum at 25 uCi, iv after 2 mins by gamma counter; format: ADME, organism-based; conditions: in vivo; method in brief: as §2
[45] = Drug uptake in Sprague-Dawley rat caudate at 2.5 mCi, iv after 60 mins post injection measured by autoradiographic technique; format: ADME, organism-based, Caudate nucleus; conditions: in vivo, 1 h; method in brief: as §3
Cerebellum [46] = assay: Drug uptake in Sprague-Dawley rat cerebellum at 25 uCi, iv after 2 mins by gamma counter; format: ADME, organism-based; conditions: in vivo; method in brief: as §2
Hypothalamus [47] = assay: Drug uptake in Sprague-Dawley rat hypothalamus at 25 uCi, iv after 60 mins by gamma counter; format: ADME, organism-based; conditions: in vivo, 1 h; method in brief: as §2
Brain [48] = assay: Drug uptake in Sprague-Dawley rat brain at 25 uCi, iv after 120 mins by gamma counter; format: ADME, organism-based; conditions: in vivo, 2 h; method in brief: as §2
Hippocampus [49] = assay: Drug uptake in Sprague-Dawley rat hippocampus at 25 uCi, iv after 120 mins by gamma counter; format: ADME, organism-based; conditions: in vivo, 2 h; method in brief: as §2
Cerebellum [50] = assay: Drug uptake in Sprague-Dawley rat cerebellum at 25 uCi, iv after 60 mins by gamma counter; format: ADME, organism-based; conditions: in vivo, 1 h; method in brief: as §2

Chain of Sodium-dependent dopamine transporter (Q01959 whole entry): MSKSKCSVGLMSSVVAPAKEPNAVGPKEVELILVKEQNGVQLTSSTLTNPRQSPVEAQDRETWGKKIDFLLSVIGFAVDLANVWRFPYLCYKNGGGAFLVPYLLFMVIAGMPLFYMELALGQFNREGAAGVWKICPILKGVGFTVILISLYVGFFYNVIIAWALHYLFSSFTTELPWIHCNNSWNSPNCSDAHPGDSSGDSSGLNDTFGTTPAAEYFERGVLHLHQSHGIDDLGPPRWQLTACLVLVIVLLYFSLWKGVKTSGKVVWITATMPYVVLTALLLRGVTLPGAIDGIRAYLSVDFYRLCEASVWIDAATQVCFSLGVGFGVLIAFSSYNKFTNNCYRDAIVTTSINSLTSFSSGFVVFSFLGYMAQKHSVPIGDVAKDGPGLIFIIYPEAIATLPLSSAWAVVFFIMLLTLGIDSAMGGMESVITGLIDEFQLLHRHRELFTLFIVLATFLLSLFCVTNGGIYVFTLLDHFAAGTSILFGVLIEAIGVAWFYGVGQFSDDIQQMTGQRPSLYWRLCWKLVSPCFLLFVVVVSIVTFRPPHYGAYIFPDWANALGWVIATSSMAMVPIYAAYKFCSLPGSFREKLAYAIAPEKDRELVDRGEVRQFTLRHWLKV

CN1C2CCC1[C@@H](C(=O)Nc1cccc(F)n1)[C@@H](c1ccc(Cl)cc1)C2 (stereo not given in full)
Ki [1]: 127 nM | Ki [2]: 29100 nM | Ratio Ki [3]: 133 | Ki [4]: 16900 nM | Ratio Ki [5]: 229

CN1C2CCC1[C@@H](CNc1ccnc(Br)c1)[C@@H](c1ccc(Cl)cc1)C2 (stereo not given in full)
Ki [1]: 7.9 nM | Ki [2]: 11 nM | Ratio Ki [3]: 3.5 | Ki [4]: 27.7 nM | Ratio Ki [5]: 1.4

CN1C2CCC1[C@@H](CN(C(=O)OC(C)(C)C)c1cccc([18F])n1)[C@@H](c1ccc(Cl)cc1)C2 (stereo not given in full)
Ratio (Nucleic Acid [6]): 1.21 | Drug uptake (Striatum [7]): 0.47 % ID/g | Ratio (Nucleic Acid [8]): 2.02 | logP [9]: 1.88 | Drug uptake (Cerebellum [10]): 0.03 % ID/g | Drug uptake (Hypothalamus [11]): 0.06 % ID/g | Ratio (Nucleic Acid [12]): 1.81 | Drug uptake (Cortex [13]): 0.03 % ID/g | Drug uptake (Hippocampus [14]): 0.36 % ID/g | Drug uptake (Cortex [15]): 0.45 % ID/g | Ratio (Nucleic Acid [16]): 1.4 | Drug uptake (Brain [17]): 0.4 % ID/g | Drug uptake (Brain [18]): 0.26 % ID/g | Ratio (Nucleic Acid [19]): 0.91 | Drug uptake (Hippocampus [20]): 0.28 % ID/g | Ratio (Nucleic Acid [21]): 1.31 | Drug uptake (Striatum [22]): Active | Drug uptake (Cortex [23]): 0.28 % ID/g | Drug uptake (Hypothalamus [24]): 0.04 % ID/g | Ratio (Nucleic Acid [25]): 1.61 | Drug uptake (Cortex [26]): Active | Ratio (Nucleic Acid [27]): 3.14 | Drug uptake (Cortex [28]): 0.07 % ID/g | Drug uptake (Hippocampus [29]): 0.05 % ID/g | Ratio (Nucleic Acid [30]): 0.72 | Ratio (Nucleic Acid [31]): 1.24 | Drug uptake (Striatum [32]): 0.12 % ID/g | Drug uptake [33]: Active | Ratio (Nucleic Acid [34]): 0.82 | Ratio (Nucleic Acid [35]): 2.54 | Drug uptake (Striatum [36]): 0.09 % ID/g | Drug uptake (Hypothalamus [37]): 0.4 % ID/g | Ratio (Nucleic Acid [38]): 1.21 | Ratio (Nucleic Acid [39]): 0.96 | Ratio (Nucleic Acid [40]): 0.81 | Ratio (Nucleic Acid [41]): 1.51 | Drug uptake (Cerebellum [42]): 0.05 % ID/g | Drug uptake (Brain [43]): 0.04 % ID/g | Drug uptake (Striatum [44]): 0.4 % ID/g | Drug uptake [45]: Active | Drug uptake (Cerebellum [46]): 0.49 % ID/g | Drug uptake (Hypothalamus [47]): 0.29 % ID/g | Drug uptake (Brain [48]): 0.07 % ID/g | Drug uptake (Hippocampus [49]): 0.08 % ID/g | Drug uptake (Cerebellum [50]): 0.23 % ID/g
